According to ChEMBL document CHEMBL4041463, “Pyrazolo[1,5-a]pyridine-3-carboxamide hybrids: Design, synthesis and evaluation of anti-tubercular activity” (Eur J Med Chem, 2017):
Values after ≈ are worked out from the molar mass of the structure shown.

Legend:
Format in all cases: functional
[1] = test system: Mycobacterium tuberculosis; experiment: Antitubercular activity against Mycobacterium tuberculosis H37Ra harboring pTYOK in UAIRa broth culture assessed as concentration required to reduce relative luminescence unit to <10% measured after 4 days by autoluminescence assay; details: 96 h
[2] = test system: Mycobacterium tuberculosis; experiment: Antitubercular activity against isoniazid resistant Mycobacterium tuberculosis ATCC 35822 after 5 days; details: ATCC 35822, 120 h
In short: (§1)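 Ten-point two-fold DMSO dilutions in 7H9-Tw-OADC, final DMSO 2%, top concentration 200 µM. Incubated 5 days; growth read as OD590. Controls: medium/DMSO background, 100 µM rifampicin, DMSO-only, plus rifampicin dose-response. Gompertz fit of % growth; MIC taken as onset of zero growth. Plate acceptance: OD590 >0.2 in maximum-growth wells and rifampicin MIC within 3-fold of expected.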

[3] = test system: Mycobacterium tuberculosis; experiment: Antitubercular activity against isoniazid resistant Mycobacterium tuberculosis H37Rv harboring KAtG Y155 deletion mutant after 5 days; in short: as §1
[4] = test system: Mycobacterium tuberculosis; experiment: Antitubercular activity against fluoroquinolone resistant Mycobacterium tuberculosis H37Rv harboring gyrB D94N mutant after 5 days; in short: as §1
[5] = test system: Mycobacterium tuberculosis; experiment: Antitubercular activity against rifampicin resistant Mycobacterium tuberculosis ATCC 35828 after 5 days; details: ATCC 35828, 120 h; in short: as §1
[6] = test system: Mycobacterium tuberculosis; experiment: Antitubercular activity against rifampicin resistant Mycobacterium tuberculosis H37Rv harboring rpoB S522L mutant after 5 days; in short: as §1

Compound | MIC [1] [mg/L] | MIC [2] [mg/L] | MIC [3] [mg/L] | MIC [4] [mg/L] | MIC [5] [mg/L] | MIC [6] [mg/L]
CCc1nn2ccc(Cl)cc2c1C(=O)NCc1ccc(-c2ccc(OC(F)(F)F)cc2)nc1 | 0.1 (≈ 0.211 µM) | – | – | – | – | –
CCc1nn2ccc(Cl)cc2c1C(=O)NCC1CCN(CC23CC4CC(CC(C4)C2)C3)CC1 | 3 (≈ 6.4 µM) | – | – | – | – | –
CCc1nn2ccc(Cl)cc2c1C(=O)NC/C=C(\C)CCC=C(C)C | 0.3 (≈ 0.834 µM) | – | – | – | – | –
Cc1ccn2nc(C)c(C(=O)NCc3ccc(OC(F)(F)F)cc3)c2c1 | 3 (≈ 8.26 µM) | – | – | – | – | –
CO[C@H]1/C=C/O[C@@]2(C)Oc3c(C)c(O)c4c(O)c(c(/C=N/N5CCN(C)CC5)c(O)c4c3C2=O)NC(=O)/C(C)=C\C=C\[C@H](C)[C@H](O)[C@@H](C)[C@@H](O)[C@@H](C)[C@H](OC(C)=O)[C@@H]1C [RIFAMPIN] | 0.03 (≈ 0.0365 µM) | 0.007 (≈ 0.00851 µM) | 0.016 (≈ 0.0194 µM) | 0.017 (≈ 0.0207 µM) | > 41 | 0.42 (≈ 0.51 µM)
C[C@H]1COc2c(N3CCN(C)CC3)c(F)cc3c(=O)c(C(=O)O)cn1c23.C[C@H]1COc2c(N3CCN(C)CC3)c(F)cc3c(=O)c(C(=O)O)cn1c23.O [LEVOFLOXACIN] | – | 0.59 | 0.44 | 10 | 0.63 | 0.37
NNC(=O)c1ccncc1 [ISONIAZID] | 0.41 (≈ 2.99 µM) | > 27 | >27 | 0.088 (≈ 0.642 µM) | 0.11 (≈ 0.802 µM) | 0.056 (≈ 0.408 µM)
Cc1ccn2nc(C)c(C(=O)NCc3ccc(N4CCC(Oc5ccc(OC(F)(F)F)cc5)CC4)cc3)c2c1 | 0.03 (≈ 0.0557 µM) | – | – | – | – | –
CCc1nn2ccc(Cl)cc2c1C(=O)NC[C@H]1CN(c2ccc(N3CCOCC3)c(F)c2)C(=O)O1 | > 10 | – | – | – | – | –
